From ChEMBL document CHEMBL4813974 (Eur J Med Chem, 2021)
Calls of active or inactive are those of the source. No cut-off for these calls is given here.

Tests used:
Neutral ceramidase [1] = target: T1, Neutral ceramidase (Homo sapiens, UniProt Q9NR71); experiment: Inhibition of human ASAH2 transiently over expressed in human HT29 cell lysate using RBM14C24 fluorogenic substrate measured at >40 uM at pH 7.4 by fluorescence spectrophotometry; conditions: HT-29, dose microM >40
[2] = target: T2, Alkaline ceramidase 3 (Mus musculus) (UniProt Q9D099); experiment: Inhibition of ACER3 in ASAH2-null mouse embryonic fibroblast lysate using RBM14C16 fluorogenic substrate measured at pH 9 in presence of Ca2+ by fluorescence spectrophotometry; type: subcellular; conditions: MEF, time 3.0 hrs
T2 sequence (whole entry): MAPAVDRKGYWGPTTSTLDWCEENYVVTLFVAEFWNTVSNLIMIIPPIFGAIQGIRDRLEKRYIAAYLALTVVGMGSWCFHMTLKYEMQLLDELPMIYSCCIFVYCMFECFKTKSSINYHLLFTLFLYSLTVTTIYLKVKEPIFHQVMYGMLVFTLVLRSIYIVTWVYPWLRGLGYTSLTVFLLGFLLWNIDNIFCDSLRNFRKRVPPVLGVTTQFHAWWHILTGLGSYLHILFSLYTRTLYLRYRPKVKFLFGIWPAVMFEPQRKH
Summary of the method: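 Lysate of ASAH2-null MEF (25 μg protein) in 50 mM HEPES, 1 mM CaCl2, pH 9, incubated 3 h at 37 °C with RBM14C16 and test compound. Stopped with MeOH, then NaIO4 in glycine-NaOH pH 10.6, 1 h at 37 °C in dark. Fluorescence read at ex 355/em 460 nm against enzyme-free blanks. Triplicates.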

Neutral ceramidase [3] = target: T1, Neutral ceramidase; experiment: Non-competitive inhibition of recombinant ASAH2 stably over expressed in human A-375 cell lysate using RBM14C24 as substrate; type: subcellular
[4] = target: T2, Alkaline ceramidase 3 (Mus musculus); experiment: Inhibition of ACER3 in ASAH2-null intact mouse embryonic fibroblast cell assessed as reduction in sphingomyelin level incubated for 3 hrs by LC-MS analysis; conditions: MEF
Summary of the method: (§1)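 ASAH2-null MEF seeded at 0.2x10^6 cells/mL, grown 24 h, then given 50 μM compound or vehicle in DMEM 10% FBS for 3 h. Cells washed with PBS, lipids extracted and quantified by LC/MS. Mean ± SD from two experiments with triplicates; unpaired two-tailed t-test versus vehicle.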

[5] = target: T2, Alkaline ceramidase 3 (Mus musculus); experiment: Inhibition of ACER3 in ASAH2-null intact mouse embryonic fibroblast cell assessed as increase in total […] incubated for 3 hrs by LC-MS analysis; conditions: MEF
Summary of the method: as §1

[6] = target: Neutral ceramidase (Mus musculus) (UniProt Q9JHE3); experiment: Inhibition of ASAH2 in wild type mouse intact embryonic fibroblast using RBM14C16 fluorogenic substrate measured at pH 7.5 incubated for 3 hrs by fluorescence spectrophotometry; conditions: MEF
Sequence of Neutral ceramidase (Mus musculus) (Q9JHE3 whole entry): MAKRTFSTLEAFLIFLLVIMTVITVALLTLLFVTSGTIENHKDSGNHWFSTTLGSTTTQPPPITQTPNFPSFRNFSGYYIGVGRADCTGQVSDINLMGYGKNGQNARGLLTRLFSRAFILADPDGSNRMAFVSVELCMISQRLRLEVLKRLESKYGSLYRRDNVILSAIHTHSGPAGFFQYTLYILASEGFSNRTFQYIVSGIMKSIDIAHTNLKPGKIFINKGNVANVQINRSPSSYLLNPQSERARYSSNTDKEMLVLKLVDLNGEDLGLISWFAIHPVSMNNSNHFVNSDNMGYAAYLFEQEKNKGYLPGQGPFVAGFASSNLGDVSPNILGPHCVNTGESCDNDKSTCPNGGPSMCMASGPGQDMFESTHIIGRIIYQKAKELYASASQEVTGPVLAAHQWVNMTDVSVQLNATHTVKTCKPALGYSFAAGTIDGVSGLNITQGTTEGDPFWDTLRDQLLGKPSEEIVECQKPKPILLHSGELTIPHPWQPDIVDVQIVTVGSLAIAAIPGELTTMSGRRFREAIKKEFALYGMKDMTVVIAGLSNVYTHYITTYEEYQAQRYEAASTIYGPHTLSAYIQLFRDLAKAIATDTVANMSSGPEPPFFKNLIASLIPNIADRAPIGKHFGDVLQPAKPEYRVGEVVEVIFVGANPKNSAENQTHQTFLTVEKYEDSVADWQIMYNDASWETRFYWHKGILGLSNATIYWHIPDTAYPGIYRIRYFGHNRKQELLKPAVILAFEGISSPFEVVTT
Summary of the method: (§2)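 Intact MEF (ASAH2-null or wild type) seeded at 2x10^4 cells/well 24 h before the assay. Then given RBM14C16 (10 μM) plus a range of compound concentrations, added together, in DMEM 10% FBS for 3 h at 37 °C. Stopped with MeOH, oxidized with NaIO4 at pH 10.6, umbelliferone fluorescence read at 355/460 nm. Normalized to SRB protein; three experiments in triplicate.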

[7] = target: T3, Acid ceramidase (Homo sapiens) (UniProt Q13510); experiment: Inhibition of human ASAH1 stably over expressed in human A-375 cell lysate using RBM14C12 fluorogenic substrate measured at 40 uM at pH 4.5 by fluorescence spectrophotometry; type: subcellular
T3 sequence (whole entry): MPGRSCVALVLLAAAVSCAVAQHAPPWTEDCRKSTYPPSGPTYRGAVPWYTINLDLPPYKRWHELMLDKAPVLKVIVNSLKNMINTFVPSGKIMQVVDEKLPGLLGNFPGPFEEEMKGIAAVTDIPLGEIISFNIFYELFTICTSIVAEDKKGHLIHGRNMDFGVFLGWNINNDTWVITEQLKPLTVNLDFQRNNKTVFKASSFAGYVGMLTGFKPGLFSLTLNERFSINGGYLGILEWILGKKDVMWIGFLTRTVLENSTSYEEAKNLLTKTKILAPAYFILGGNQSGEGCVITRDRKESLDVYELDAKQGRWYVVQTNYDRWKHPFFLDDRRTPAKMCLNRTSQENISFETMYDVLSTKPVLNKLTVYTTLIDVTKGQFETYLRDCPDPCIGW
Summary of the method: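 Lysate of doxycycline-induced AC-overexpressing A375 cells (25 μg) in 25 mM sodium acetate pH 4.5, with RBM14C12 (10 μM) and a range of compound concentrations, 3 h at 37 °C. NaIO4/glycine-NaOH pH 10.6 development, fluorescence at 355/460 nm. Mean ± SEM from three to four experiments in triplicate.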

Neutral ceramidase [8] = target: T1, Neutral ceramidase; experiment: Inhibition of human ASAH2 transiently over expressed in human HT-29 cell lysate using RBM14C24 fluorogenic substrate measured at pH 7.4 by fluorescence spectrophotometry
[9] = target: T2, Alkaline ceramidase 3 (Mus musculus); experiment: Inhibition of ACER3 in ASAH2-null intact mouse embryonic fibroblast cell assessed as reduction in glucosylceramide level incubated for 3 hrs by LC-MS analysis; conditions: MEF
Summary of the method: as §1

[10] = target: T2, Alkaline ceramidase 3 (Mus musculus); experiment: Inhibition of ACER3 in ASAH2-null mouse intact embryonic fibroblast using RBM14C16 fluorogenic substrate measured at pH 9 for 3 hrs by fluorescence spectrophotometry; conditions: MEF
Summary of the method: as §2

Neutral ceramidase [11] = target: T1, Neutral ceramidase; experiment: Inhibition of human ASAH2 stably over expressed in human A-375 cell lysate using RBM14C24 fluorogenic substrate measured at 20 uM at pH 7.5 by fluorescence spectrophotometry; type: subcellular
[12] = target: T2, Alkaline ceramidase 3 (Mus musculus); experiment: Inhibition of ACER3 in ASAH2-null intact mouse embryonic fibroblast cell assessed as reduction in sphingosine level incubated for 3 hrs by LC-MS analysis; conditions: MEF
Summary of the method: as §1

Alkaline ceramidase 3 = target: T4, Alkaline ceramidase 3 (Mus musculus, UniProt Q9D099); experiment: Non-competitive inhibition of ACER3 in ASAH2-null mouse embryonic fibroblast lysate using RBM14C16 as substrate; type: subcellular
T4 sequence (Q9D099 whole entry): T2 sequence (whole entry)
Summary of the method: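 Kinetics used ASAH2-null MEF lysate (25 μg) in 50 mM HEPES, 1 mM CaCl2, pH 9. RBM14C16 at 5, 10, 20 and 40 μM, with varied inhibitor amounts. Ki taken from the slopes of double-reciprocal regression lines at each inhibitor concentration. Four experiments in triplicate.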

Acid ceramidase = target: T5, Acid ceramidase (Homo sapiens, UniProt Q13510); experiment: (§3) Inhibition of human ASAH1 stably over expressed in human intact A-375 cells using RBM14C12 fluorogenic substrate measured at pH 4.5 by fluorescence spectrophotometry; type: cell-based
T5 sequence (Q13510 whole entry): T3 sequence (whole entry)
Summary of the method: (§4)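 A375 cells with doxycycline-inducible AC, induced with 1 μg/mL doxycycline for 24 h. Intact cells (2x10^4/well) given RBM14C12 (10 μM) plus compounds in a range of concentrations in DMEM 10% FBS for 3 h at 37 °C. NaIO4 oxidation at pH 10.6, fluorescence at 355/460 nm, normalized to SRB protein. Three experiments in triplicate.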

[13] = target: T3, Acid ceramidase (Homo sapiens); experiment: Inhibition of human ASAH1 stably over expressed in human A-375 cell lysate using RBM14C12 fluorogenic substrate measured at 1:1 compound to substrate molar ratio at pH 4.5 by fluorescence spectrophotometry; type: subcellular
Neutral ceramidase [14] = target: T1, Neutral ceramidase; experiment: Inhibition of human ASAH2 recombinant enzyme using RBM14C16 fluorogenic substrate measured at 5 uM at pH 7.5 by fluorescence spectrophotometry
Neutral ceramidase [15] = target: T1, Neutral ceramidase; experiment: Inhibition of human ASAH2 recombinant enzyme using RBM14C16 fluorogenic substrate measured at 20:1 substrate to compound molar ratio at pH 7.5 by fluorescence spectrophotometry
[16] = target: T3, Acid ceramidase (Homo sapiens); experiment: as §3; type: cell-based; conditions: time 3.0 hrs
Summary of the method: as §4

T1 sequence (Q9NR71 whole entry): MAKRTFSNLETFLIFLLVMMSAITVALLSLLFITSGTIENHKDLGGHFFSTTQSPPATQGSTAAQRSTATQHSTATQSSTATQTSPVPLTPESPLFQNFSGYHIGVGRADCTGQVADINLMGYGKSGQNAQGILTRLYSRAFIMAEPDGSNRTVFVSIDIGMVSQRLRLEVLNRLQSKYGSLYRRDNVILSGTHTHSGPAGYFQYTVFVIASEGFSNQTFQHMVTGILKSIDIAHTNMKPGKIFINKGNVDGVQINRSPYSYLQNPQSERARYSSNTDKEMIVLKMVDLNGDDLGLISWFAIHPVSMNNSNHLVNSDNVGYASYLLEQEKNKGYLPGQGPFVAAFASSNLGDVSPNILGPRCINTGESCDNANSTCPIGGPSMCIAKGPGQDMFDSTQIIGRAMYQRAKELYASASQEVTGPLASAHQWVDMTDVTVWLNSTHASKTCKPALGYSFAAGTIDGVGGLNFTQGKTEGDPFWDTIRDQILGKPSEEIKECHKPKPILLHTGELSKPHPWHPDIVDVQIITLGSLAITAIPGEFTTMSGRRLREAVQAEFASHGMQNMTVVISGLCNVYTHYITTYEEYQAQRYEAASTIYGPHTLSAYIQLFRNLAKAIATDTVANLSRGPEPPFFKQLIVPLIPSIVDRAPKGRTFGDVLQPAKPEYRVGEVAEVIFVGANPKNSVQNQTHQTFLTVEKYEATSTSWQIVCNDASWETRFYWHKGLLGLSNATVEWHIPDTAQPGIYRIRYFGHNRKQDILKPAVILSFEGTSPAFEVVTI

Structure (SMILES): CCCCCCCCCCCC/C=C/[C@@H](O)[C@@H](C)NC(=O)c1ccc(OCCCOCOC)cc1
- inhibition (Neutral ceramidase [1]): 50%
- inhibition [2]: Dose-Dependent Effect
- Ki (Neutral ceramidase [3]): 5.4 µM
- inhibition [4]: inactive
- fold change (FC) [5]: 1.5
- inhibition [6]: Active
- inhibition [7]: Active
- inhibition (Neutral ceramidase [8]): Dose-Dependent Effect
- inhibition [9]: inactive
- inhibition [10]: Active
- inhibition (Neutral ceramidase [11]): inactive
- inhibition [12]: inactive
- Ki (Alkaline ceramidase 3): 25.5 µM
- IC50 (Acid ceramidase): > 200 µM
- inhibition [13]: inactive

Structure (SMILES): CCCCCCCCCCCC/C=C/[C@@H](O)[C@@H](C)NC(=O)c1ccc(OCCCCOCOC)cc1
- inhibition [2]: Dose-Dependent Effect
- inhibition [4]: inactive
- fold change (FC) [5]: 1.5
- inhibition [6]: Active
- inhibition [9]: inactive
- inhibition [10]: Active
- inhibition [12]: inactive
- Ki (Alkaline ceramidase 3): 34.4 µM
- IC50 (Acid ceramidase): > 200 µM
- inhibition [13]: inactive

Structure (SMILES): CCCCCCCCCCCC/C=C/[C@@H](O)[C@@H](C)NC(=O)c1ccc(CCCCCCC)cc1
- Ki (Neutral ceramidase [3]): 0.8 µM
- inhibition [6]: inactive
- inhibition [7]: Active
- inhibition (Neutral ceramidase [8]): inactive
- inhibition [10]: inactive
- inhibition (Neutral ceramidase [11]): Active
- inhibition (Neutral ceramidase [14]): Active
- inhibition (Neutral ceramidase [15]): Active
- inhibition [16]: inactive
- inhibition [13]: inactive
